Reference: ChEMBL document CHEMBL3102710, “Design, synthesis, and evaluation of fimbrolide-nitric oxide donor hybrids as antimicrobial agents” (J Med Chem, 2013)
The source made the active and inactive calls. Unless noted, no cut-off for these calls is given here.

What was measured:
[1] = Inhibition of quorum sensing system in Pseudomonas aeruginosa PAO1 MH602 harboring lasB promoter fused with GFP-ASV assessed as reduction in GFP-ASV reporter protein expression at 9.8 uM measured every 30 mins relative to control
In short: (§1)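 P. aeruginosa PAO1 carrying a PlasB::gfp(ASV) fusion plasmid, which makes its own AHL signals, incubated with compounds at 88.8, 29.6, 9.9, 3.3 or 1.0 μM. GFP fluorescence (RFU) read every half hour. Percent QS inhibition is the percent RFU difference between sample and untreated control, taken at the time point when control fluorescence peaks.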

[2] = Inhibition of quorum sensing system in Pseudomonas aeruginosa PAO1 MH602 harboring lasB promoter fused with GFP-ASV assessed as reduction in GFP-ASV reporter protein expression measured every 30 mins; in short: as §1
[3] = Inhibition of quorum sensing system in Pseudomonas aeruginosa PAO1 MH602 harboring lasB promoter fused with GFP-ASV assessed as reduction in GFP-ASV reporter protein expression at 88 uM measured every 30 mins relative to control; in short: as §1
[4] = Inhibition of quorum sensing system in Pseudomonas aeruginosa PAO1 MH602 harboring lasB promoter fused with GFP-ASV assessed as reduction in GFP-ASV reporter protein expression at 29 uM measured every 30 mins relative to control; in short: as §1
[5] = Inhibition of quorum sensing system in Pseudomonas aeruginosa PAO1 MH602 harboring lasB promoter fused with GFP-ASV assessed as reduction in GFP-ASV reporter protein expression at 266 uM measured every 30 mins relative to control
[6] = Inhibition of quorum sensing system in Pseudomonas aeruginosa PAO1 MH602 harboring lasB promoter fused with GFP-ASV assessed as reduction in GFP-ASV reporter protein expression at 3.2 uM measured every 30 mins relative to control; in short: as §1
Pseudomonas aeruginosa [7] = assay: Antibacterial activity against Pseudomonas aeruginosa PAO1 MH602 harboring lasB promoter fused with GFP-ASV assessed as growth inhibition at 88 uM measured every 30 mins by GFP-ASV reporter gene assay; format: organism-based; settings: for Activity: pseudomonas aeruginosa, in vivo, 0.5 h, 88 µM
In short: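 Cell growth of the PAO1 PlasB::gfp(ASV) reporter strain tracked as OD600 every half hour during compound incubation, alongside GFP readings. Growth is compared against the untreated control.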

Pseudomonas aeruginosa [8] = assay: Induction of nitric oxide-dependent nirS gene expression in Pseudomonas aeruginosa at 500 uM incubated for 2 hrs under dark condition by GFP reporter gene assay relative to untreated control; format: functional
Pseudomonas aeruginosa [9] = assay: Antibacterial activity against Pseudomonas aeruginosa assessed as growth inhibition at 500 uM after 2 hrs by GFP reporter gene assay; format: organism-based; settings: in vivo
[10] = Induction of nitric oxide release in PBS buffer supplemented with L-cysteine, xanthine, xanthine oxidase assessed as nitrite release at 250 to 500 uM after 1 hr by Griess assay; format: physicochemical
In short: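 Total NO release was quantified as nitrite with Griess reagent, which detects nitrite at ≥1 μM. Because of that limit, compounds were added at 250 μM and 500 μM.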

Pseudomonas aeruginosa [11] = assay: Antibacterial activity against Pseudomonas aeruginosa PAO1 assessed as inhibition of biofilm formation at 150 uM after 6 hrs by crystal violet staining assay relative to control; format: functional; settings: for inhibition at 150 µM: PAO1, 6 h
Pseudomonas aeruginosa [12] = assay: Antibacterial activity against Pseudomonas aeruginosa PAO1 assessed as growth inhibition at 150 uM after 6 hrs; format: organism-based; settings: in vivo
Pseudomonas aeruginosa [13] = assay: Antibacterial activity against Pseudomonas aeruginosa MH602 harboring lasB promoter fused with GFP-ASV assessed as growth inhibition at 266 uM measured every 30 mins by GFP-ASV reporter gene assay; format: organism-based; settings: MH602, 0.5 h, read-out: GI

SMILES	inhibition [1]	inhibition [2]	inhibition [3] [%]	inhibition [4]	inhibition [5] [%]	inhibition [6]	Activity (Pseudomonas aeruginosa [7])	Activity (Pseudomonas aeruginosa [8])	Activity (Pseudomonas aeruginosa [9])	Activity [10]	inhibition (Pseudomonas aeruginosa [11])	inhibition at 150 µM (Pseudomonas aeruginosa [11]) [%]	Activity (Pseudomonas aeruginosa [12])	inhibition at 266 µM (Pseudomonas aeruginosa [13]) [%]	fold change (FC) (Pseudomonas aeruginosa [8])	inhibition at 88 µM (Pseudomonas aeruginosa [7]; Pseudomonas aeruginosa, PAO1 MH602, 0.5 h, read-out: GI) [%]
CCCCC1=CC(=C(Br)Br)OC1=O	inactive	Dose-dependent effect	34.1	17%	69.8	inactive	Non-toxic	–	–	–	–	–	–	–	–	–
CCCC(OC(=O)CCCCCCCCCCO[N+](=O)[O-])C1=CC(=C(Br)Br)OC1=O (configuration not stated)	inactive	Dose-dependent effect	21.8	6.2%	54.8	inactive	Non-toxic	inactive	Non-toxic	Active	–	–	–	–	–	–
CCCC(OC(=O)CCCCCCCO[N+](=O)[O-])C1=CC(=C(Br)Br)OC1=O (configuration not stated)	inactive	Dose-dependent effect	12.9	inactive	40.6	inactive	Non-toxic	inactive	Non-toxic	1 µM	–	–	–	–	–	–
CCCC(OC(=O)CCC(=O)N1CCN(/[N+]([O-])=N/OC)CC1)C1=CC(=C(Br)Br)OC1=O (configuration not stated)	4.6%	Dose-dependent effect	39.3	17.7%	65.4	inactive	Non-toxic	–	–	–	inactive	–	–	–	–	–
CCCCCCC(O[N+](=O)[O-])C1=CC(=C(Br)Br)OC1=O (configuration not stated)	inactive	Dose-dependent effect	29.9	9.5%	65.7	inactive	Non-toxic	inactive	Non-toxic	–	–	–	–	–	–	–
CCCC(OC(=O)CCCCCO[N+](=O)[O-])C1=CC(=C(Br)Br)OC1=O (configuration not stated)	inactive	Dose-dependent effect	18.8	7.9%	54.1	inactive	Non-toxic	inactive	Non-toxic	–	–	–	–	–	–	–
CCCC(SC(=O)CCCO[N+](=O)[O-])C1=CC(=C(Br)Br)OC1=O (configuration not stated)	inactive	Dose-dependent effect	13.8	inactive	54.2	inactive	Non-toxic	inactive	Non-toxic	Active	–	–	–	–	–	–
CCCCCC(OC(=O)CC(=O)N1CCN(/[N+]([O-])=N/OC)CC1)C1=CC(=C(Br)Br)OC1=O (configuration not stated)	9.5%	Dose-dependent effect	41.5	23.7%	62.9	inactive	Non-toxic	–	–	–	inactive	–	–	–	–	–
CCCC(OC(=O)CCCO[N+](=O)[O-])C1=CC(=C(Br)Br)OC1=O (configuration not stated)	8%	Dose-dependent effect	28.6	12.3%	55.8	inactive	Non-toxic	inactive	Non-toxic	1 µM	–	–	–	–	–	–
CCCC(SC(=O)CCCCCO[N+](=O)[O-])C1=CC(=C(Br)Br)OC1=O (configuration not stated)	inactive	Dose-dependent effect	10.1	inactive	47.8	inactive	Non-toxic	–	–	Active	–	–	–	–	–	–
CCCCCCCCCCCC(OC(=O)CCC(=O)N1CCN(/[N+]([O-])=N/OC)CC1)C1=CC(=C(Br)Br)OC1=O (configuration not stated)	inactive	Dose-dependent effect	6	inactive	41.9	inactive	Non-toxic	–	–	–	inactive	–	–	–	–	–
CCCC(OC(=O)CCO[N+](=O)[O-])C1=CC(=C(Br)Br)OC1=O (configuration not stated)	12.5%	Dose-dependent effect	62.8	43.1%	80.6	inactive	Non-toxic	inactive	Non-toxic	–	–	–	–	–	–	–
CCCCCC(O[N+](=O)[O-])C1=CC(=C(Br)Br)OC1=O (configuration not stated)	inactive	Dose-dependent effect	56.4	32.5%	73.1	inactive	Non-toxic	inactive	Non-toxic	1 µM	–	70	Non-toxic	–	–	–
CCCC(OC(=O)CO/N=[N+](\[O-])N(CC)CC)C1=CC(=C(Br)Br)OC1=O (configuration not stated)	6.2%	Dose-dependent effect	52	30%	74.8	inactive	Non-toxic	–	–	–	inactive	–	–	–	–	–
CCCC(S)C1=CC(=C(Br)Br)OC1=O (configuration not stated)	1.5%	Dose-dependent effect	17.9	4.3%	50.5	inactive	Non-toxic	–	–	–	–	–	–	–	–	–
CCCC(O[N+](=O)[O-])C1=CC(=C(Br)Br)OC1=O (configuration not stated)	22.4%	Dose-dependent effect	71.4	39.9%	91.1	inactive	Non-toxic	inactive	Non-toxic	1 µM	–	70	Non-toxic	> 15	–	–
CCCC(SC(=O)CCO[N+](=O)[O-])C1=CC(=C(Br)Br)OC1=O (configuration not stated)	inactive	Dose-dependent effect	51.5	33.6%	72.3	inactive	Non-toxic	–	Non-toxic	1 µM	–	–	–	–	2	–
CCCCCCCC(O[N+](=O)[O-])C1=CC(=C(Br)Br)OC1=O (configuration not stated)	inactive	Dose-dependent effect	19.2	inactive	58.2	inactive	Non-toxic	inactive	Non-toxic	Active	–	–	–	–	–	–
CCCC(O)C1=CC(=C(Br)Br)OC1=O (configuration not stated)	16.7%	Dose-dependent effect	62.9	37%	85.8	inactive	Non-toxic	–	–	–	–	–	–	–	–	–
CC(O[N+](=O)[O-])C1=CC(=C(Br)Br)OC1=O (configuration not stated)	inactive	Dose-dependent effect	70.4	29%	94.3	inactive	–	inactive	Toxic	–	Active	–	–	> 15	–	> 15
CCCC(OC(=O)CO/N=[N+](\[O-])N1CCOCC1)C1=CC(=C(Br)Br)OC1=O (configuration not stated)	inactive	Dose-dependent effect	47.5	15.9%	72.1	inactive	Non-toxic	–	–	–	inactive	–	–	–	–	–
CCCCC1=C(Br)/C(=C/Br)OC1=O	inactive	Dose-dependent effect	39.9	5.9%	75.8	inactive	Non-toxic	–	–	–	–	–	–	–	–	–
O=[N+]([O-])O[C@H]1CO[C@H]2[C@@H]1OC[C@H]2O[N+](=O)[O-] [ISOSORBIDE DINITRATE]	–	–	–	–	–	–	–	inactive	Non-toxic	4 µM	–	–	–	–	–	–
